This is an account of results in ChEMBL document CHEMBL3244342, “Haloacetamido analogues of 2-amino-2-deoxy-D-glucose and 2-amino-2-deoxy-D-galactose. Syntheses and effects on the Friend murine erythroleukemia” (J Med Chem, 1978).

Data set [1] can be described thus: Inhibition of cell growth of DBA/2J mouse Friend erythroleukemia cells at 4 uM after 3 days in presence of bis(acetyl)diaminopentane. Type of data set: functional. As to conditions: Leukemia cell, 72 h. The essentials:
(§1)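 Exponentially growing cells seeded at 10^5 cells/mL, exposed for 3 days to 4.5 mM bis(acetyl)diaminopentane together with the analogue. Cell numbers counted by Coulter counter. Cytostasis expressed relative to untreated control cultures.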

Data set [2] can be described thus: Toxicity in ip dosed BDF1 mouse assessed as animal killed administered as single dose. As to conditions: in vivo.
The subject of data set [3] is Leukemia cell. Kind of data set: Antitumor activity against DBA/2J mouse Friend erythroleukemia cells allografted ip dosed DBA/2 mouse assessed as increase in host survival time administered on days 1, 2 and 3 after tumor transplantation. It is filed as functional, organism-based.
Data set [4] concerns Leukemia cell. The experiment in a line: Induction of cell differentiation in DBA/2J mouse Friend erythroleukemia cells assessed as proportion of hemoglobin containing cells at IC50 concentration for antiproliferative effect after 3 days by benzidine peroxide staining. It is filed as functional, cell-based. A digest of the protocol: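 Exponentially growing cells seeded at 10^5 cells/mL in DMEM with 10% fetal calf serum at 37 °C and 10% CO2, incubated 3 days with the analogue. Ethanol vehicle final ≤0.125%. Hemoglobin-containing cells scored by benzidine peroxide stain. Controls received no drug or the inducer bis(acetyl)diaminopentane.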

Data set [5] is described as follows: Antiproliferative activity against DBA/2J mouse Friend erythroleukemia cells after 3 days by cell counter. As to conditions: Leukemia cell, 72 h. It is filed as functional, cell-based. The essentials: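 Log-phase suspension cultures in DMEM with 10% fetal calf serum, penicillin/streptomycin, 37 °C, 10% CO2, seeded at 10^5 cells/mL. Continuous exposure to a range of concentrations for 3 days. Water-insoluble agents given in ethanol (final ≤0.125%). Cells counted by Coulter counter. IC50 is the concentration giving 50% inhibition of multiplication versus vehicle-treated controls.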

A short description of data set [6]: Inhibition of bis(acetyl)diaminopentane-induced cell differentiation in DBA/2J mouse Friend erythroleukemia cells assessed as proportion of hemoglobin containing cells at 1 mM after 3 days by benzidine peroxide staining (reference value: 82.2 +/- 2.4%). Type of data set: functional. As to conditions: Leukemia cell, 72 h.
Data set [7] can be described thus: Inhibition of cell growth of DBA/2J mouse Friend erythroleukemia cells at 1 mM after 3 days in presence of bis(acetyl)diaminopentane. It is filed as functional. The following applies: Leukemia cell, 72 h. A digest of the protocol:
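Log-phase Friend erythroleukemia cells (DBA/2J origin) were seeded at 10⁵ cells/mL in DMEM plus 10% fetal calf serum at 37 °C under 10% CO₂. Analogue at 1 mM was combined with the inducer bis(acetyl)diaminopentane at 4.5 mM. After 3 days, cell numbers were counted with a Coulter counter to give percent cytostasis.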

Data set [8] in a line: Bis(acetyl)diaminopentane-induced cell differentiation in DBA/2J mouse Friend erythroleukemia cells assessed as proportion of hemoglobin containing cells at 0.4 mM after 3 days by benzidine peroxide staining (reference value: 82.2 +/- 2.4%). The following applies: Leukemia cell, 72 h.
Data set [9] can be described thus: Inhibition of cell growth of DBA/2J mouse Friend erythroleukemia cells at 0.4 mM after 3 days in presence of bis(acetyl)diaminopentane. Type of data set: functional. As to conditions: Leukemia cell, 72 h. The essentials:
as §1

pIC50: −log10 of the molar value. Activity calls are given as the source filed them. The calls are words filed in the database; no cut-off is given here.

Take `CC(=O)OC[C@H]1O[C@@H](OC(C)=O)[C@H](NC(=O)CBr)[C@@H](OC(C)=O)[C@H]1OC(C)=O`: in [1], the inhibition at 4 µM came out at 83%. Further, in [2], the LD50 turned out to be 220 µmol/kg. Further, the outcome in data set [3] and in data set [4] was inactive. The compound also showed a pIC50 in data set [5] of 5.40.
Take `NC(=O)CCl`: in data set [3], the result was inactive. In data set [5], this compound had a negative-log IC50 (pIC50) of 3.70.
On to `O=C(CCl)N[C@@H]1[C@@H](O)[C@@H](O)[C@@H](CO)O[C@H]1O`, for which the LD50 in data set [2] is 1500 µmol/kg. For the same compound, the result in data set [3] was inactive.
As to `CC(=O)OC[C@H]1O[C@@H](OC(C)=O)[C@H](NC(=O)CCl)[C@@H](OC(C)=O)[C@@H]1OC(C)=O`, the LD50 in [2] turned out to be 940 µmol/kg. Also, the result in data set [3] and in data set [4] was inactive. Besides, the negative-log IC50 (pIC50) in data set [5] is 5.10.
As to `O=C(CF)N[C@@H]1[C@@H](O)[C@@H](O)[C@@H](CO)O[C@H]1O`, the LD50 in [2] came out at 740 µmol/kg. The result in data set [3] was inactive.
With `CC(=O)N[C@H]1[C@H](OC(C)=O)O[C@H](COC(C)=O)[C@@H](OC(C)=O)[C@@H]1OC(C)=O`, in data set [3], the outcome was inactive. This compound also showed a pIC50 in [5] of 3.40.
On to `O=C(O)CF` [FLUOROACETATE], for which the LD50 in data set [2] amounted to 100 µmol/kg. Also, the outcome in data set [3] was inactive.
For `O=C(CF)N[C@@H]1[C@@H](O)[C@H](O)[C@@H](CO)O[C@H]1O`, the inhibition at 1000 µM stood at 69.5% in data set [6] and 83% in data set [7]. Also, in data set [2], the median lethal dose (LD50) worked out at 180 µmol/kg. The outcome in [3] and in data set [4] was inactive. In addition, the pIC50 in data set [5] is 3.00.
For `O=C(CCl)N[C@@H]1[C@@H](O)[C@H](O)[C@@H](CO)O[C@H]1O`, in data set [8], the benzidine-positive cells % at 400 µM stood at 24%. In data set [9], the inhibition at 400 µM came out at 83%. The LD50 in [2] stood at 2000 µmol/kg. Also, the result in [3] and in [4] was inactive. In addition, the negative-log IC50 (pIC50) in data set [5] was 3.40.
With `CC(=O)OC[C@H]1O[C@@H](OC(C)=O)[C@H](NC(=O)CF)[C@@H](OC(C)=O)[C@@H]1OC(C)=O`, the LD50 in [2] was found to be 170 µmol/kg. For the same compound, the outcome in data set [3] and in data set [4] was inactive. The compound also gave a negative logarithm of the IC50 (pIC50) in [5] of 4.22.
For the compound `O=C(CBr)N[C@@H]1[C@@H](O)[C@H](O)[C@@H](CO)O[C@H]1O`, the LD50 in data set [2] was above 2400 µmol/kg. The result in data set [3] was inactive.
Regarding `CC(=O)OC[C@H]1O[C@@H](OC(C)=O)[C@H](NC(=O)CBr)[C@@H](OC(C)=O)[C@@H]1OC(C)=O`, in [2], the LD50 stood at 210 µmol/kg. Moreover, the result in [3] and in data set [4] was inactive. The pIC50 in [5] was 5.52.
With `O=C(CBr)N[C@@H]1[C@@H](O)[C@@H](O)[C@@H](CO)O[C@H]1O`, the median lethal dose (LD50) in data set [2] worked out at 1700 µmol/kg. The outcome in [3] was inactive.
`CC(=O)OC[C@H]1O[C@@H](OC(C)=O)[C@H](NC(=O)CF)[C@@H](OC(C)=O)[C@H]1OC(C)=O`: the median lethal dose (LD50) in [2] was determined as 980 µmol/kg. The outcome in data set [3] and in data set [4] was inactive. Further, the negative-log IC50 (pIC50) in [5] was 4.22.
As for `CC(=O)OC[C@H]1O[C@@H](OC(C)=O)[C@H](NC(=O)CCl)[C@@H](OC(C)=O)[C@H]1OC(C)=O`, the 50% lethal dose (LD50) in data set [2] came out at 670 µmol/kg. Besides, the result in [3] and in data set [4] was inactive. For the same compound, the pIC50 in [5] was 4.82.

Broadly, the inhibition is the percentage by which the read-out fell short of the control. For orientation: LD50 means the dose at which mortality reaches 50%. By pIC50 is commonly meant the negative decadic logarithm of the IC50, by convention in mol/L. Read a low pIC50 as a large IC50.
